Assay results as given in ChEMBL document CHEMBL1138489, “Chalcones: a valid scaffold for monoamine oxidases inhibitors” (J Med Chem, 2009).

The molecules below were run against T1, Amine oxidase [flavin-containing] A (Homo sapiens, UniProt P21397) (assay: Inhibition of human recombinant MAO-A assessed as hydrogen peroxide production at 1 mM).
T1 sequence (P21397 whole entry): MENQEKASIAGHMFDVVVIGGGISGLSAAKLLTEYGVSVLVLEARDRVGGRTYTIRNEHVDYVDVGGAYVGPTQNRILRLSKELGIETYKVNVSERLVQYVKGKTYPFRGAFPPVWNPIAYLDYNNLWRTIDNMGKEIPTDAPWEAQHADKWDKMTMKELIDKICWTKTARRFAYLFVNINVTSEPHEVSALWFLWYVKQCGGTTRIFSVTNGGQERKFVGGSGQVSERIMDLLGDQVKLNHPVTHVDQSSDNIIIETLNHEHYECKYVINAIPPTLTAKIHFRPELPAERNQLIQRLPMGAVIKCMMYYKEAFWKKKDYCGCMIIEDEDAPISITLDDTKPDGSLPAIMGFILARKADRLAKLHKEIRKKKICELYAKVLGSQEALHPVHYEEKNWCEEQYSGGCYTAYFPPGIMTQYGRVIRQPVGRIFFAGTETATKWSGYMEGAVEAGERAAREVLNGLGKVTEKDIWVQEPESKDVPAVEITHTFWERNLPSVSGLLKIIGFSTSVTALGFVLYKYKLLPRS

Row | SMILES | IC50
1 | O=C(/C=C/c1ccc(Cl)cc1)c1ccc(O)cc1O | Not Active
2 | C#CCN(C)CCCOc1ccc(Cl)cc1Cl [CLORGILINE] | Not Active
3 | C#CCN(C)[C@H](C)Cc1ccccc1 [SELEGILINE] | Not Active

What follows are molecules tested against T2, Amine oxidase [flavin-containing] B (Homo sapiens, UniProt P27338) (assay: Inhibition of human MAO-B at 20 uM before washing).
T2 sequence (P27338 whole entry): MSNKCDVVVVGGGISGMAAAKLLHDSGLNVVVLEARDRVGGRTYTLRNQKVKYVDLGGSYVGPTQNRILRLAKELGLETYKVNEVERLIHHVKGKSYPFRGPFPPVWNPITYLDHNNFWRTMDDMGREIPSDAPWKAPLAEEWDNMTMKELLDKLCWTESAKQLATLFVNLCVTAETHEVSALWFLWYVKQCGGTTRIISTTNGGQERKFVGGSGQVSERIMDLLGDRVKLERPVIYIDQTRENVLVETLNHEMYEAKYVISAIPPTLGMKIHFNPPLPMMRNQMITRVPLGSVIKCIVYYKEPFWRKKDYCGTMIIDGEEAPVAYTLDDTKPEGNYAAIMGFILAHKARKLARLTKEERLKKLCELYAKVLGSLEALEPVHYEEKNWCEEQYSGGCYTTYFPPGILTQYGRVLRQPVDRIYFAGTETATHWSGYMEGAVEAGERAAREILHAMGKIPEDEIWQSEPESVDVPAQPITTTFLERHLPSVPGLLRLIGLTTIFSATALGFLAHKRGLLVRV

Row | SMILES | inhibition (INH)
4 | CC(C)=CCOc1ccc(C(=O)/C=C/c2ccccc2)c(O)c1 [CORDOIN] | 54.32%

What follows are molecules tested against T1, Amine oxidase [flavin-containing] A (assay: Inhibition of human recombinant MAO-A assessed as hydrogen peroxide production at 50 uM).
In short: (§1)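 Recombinant hMAO-A or hMAO-B microsomes came from baculovirus-infected BTI-TN-5B1-4 insect cells. Enzyme was set to 165 pmol p-tyramine/min (A 1.1 µg, B 7.5 µg protein). It was preincubated with compound in 0.05 M sodium phosphate, pH 7.4, for 15 min at 37 °C. Final 200 µM Amplex Red, 1 U/mL HRP and 1 mM p-tyramine started the reaction. H2O2 was read as resorufin fluorescence (ex 545/em 590 nm) over 15 min at 37 °C against vehicle controls.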

Row | SMILES | IC50
5 | O=C(/C=C/c1ccc(Cl)cc1)c1ccc(O)cc1 | Not Active
6 | O=C(/C=C/c1ccc(Cl)cc1)c1ccccc1O | Not Active

The molecules below were run against T2, Amine oxidase [flavin-containing] B (assay: Inhibition of human recombinant MAO-B assessed as hydrogen peroxide production at 1 mM).
In short: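 Microsomal recombinant hMAO-B (baculovirus-infected BTI-TN-5B1-4 insect cells; 7.5 µg protein) preincubated with drug in 0.05 M sodium phosphate, pH 7.4, 15 min, 37 °C. Started with (final) 200 µM Amplex Red, 1 U/mL horseradish peroxidase, 1 mM p-tyramine. H2O2 read as resorufin fluorescence (ex 545/em 590 nm) over 15 min at 37 °C. Vehicle controls; five experiments.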

Row | SMILES | IC50
7 | O=C(NCCN1CCOCC1)c1ccc(Cl)cc1 [MOCLOBEMIDE] | Not Active

What follows are molecules tested against T2, Amine oxidase [flavin-containing] B (assay: Inhibition of human MAO-B at 5 uM before washing).

Row | SMILES | inhibition (INH)
8 | O=C(/C=C/c1ccc(Cl)cc1)c1ccc(O)cc1O | 55.12%
9 | COc1ccc(C(=O)/C=C/c2ccc(Cl)cc2)c(O)c1 | 59.13%

These molecules were tested against T2, Amine oxidase [flavin-containing] B (assay: Inhibition of human MAO-B at 5 uM after repeated washing).

Row | SMILES | inhibition (INH)
10 | O=C(/C=C/c1ccc(Cl)cc1)c1ccc(O)cc1O | 61.38%
11 | COc1ccc(C(=O)/C=C/c2ccc(Cl)cc2)c(O)c1 | 60.26%

The molecules below were run against T1, Amine oxidase [flavin-containing] A (assay: Inhibition of human recombinant MAO-A assessed as hydrogen peroxide production at 20 uM).
In short: as §1

Row | SMILES | IC50
12 | COc1ccc(C(=O)/C=C/c2ccc(Cl)cc2)cc1 | Not Active
13 | CC(C)=CCOc1ccc(C(=O)/C=C/c2ccc(Cl)cc2)c(O)c1 | Not Active
14 | COc1ccc(/C=C/C(=O)c2ccc(OCC=C(C)C)cc2O)cc1 | Not Active
15 | O=C(/C=C/c1ccccc1)c1ccccc1 [CHALCONE] | Not Active
16 | CC(C)=CCOc1ccc(C(=O)/C=C/c2ccc(OCc3ccccc3)cc2)c(O)c1 | Not Active
17 | O=C(/C=C/c1ccc(OCc2ccccc2)cc1)c1ccc(F)cc1 | Not Active
18 | CC(C)=CCOc1ccc(C(=O)/C=C/c2ccccc2)c(O)c1 [CORDOIN] | Not Active
19 | O=C(/C=C/c1ccc(Cl)cc1)c1ccc(OCc2ccccc2)cc1 | Not Active
20 | COc1ccc(C(=O)/C=C/c2ccc(OCc3ccccc3)cc2)cc1 | Not Active
21 | CS(=O)(=O)c1ccc(C(=O)/C=C/c2ccc(Cl)cc2)cc1 | Not Active
22 | CC(C)=CCOc1ccc(C(=O)/C=C/c2ccc(C)cc2)c(O)c1 | Not Active

The molecules below were run against T1, Amine oxidase [flavin-containing] A (assay: Inhibition of human recombinant MAO-A assessed as hydrogen peroxide production).

Row | SMILES | IC50
23 | O=C(/C=C/c1ccc(Cl)cc1)c1ccc(O)cc1O | 4.95 µM

These molecules were tested against T2, Amine oxidase [flavin-containing] B (assay: Inhibition of human recombinant MAO-B assessed as hydrogen peroxide production at 20 uM).

Row | SMILES | IC50
24 | COc1ccc(/C=C/C(=O)c2ccc(OCC=C(C)C)cc2O)cc1 | Not Active
25 | CC(C)=CCOc1ccc(C(=O)/C=C/c2ccc(OCc3ccccc3)cc2)c(O)c1 | Not Active

Species: Homo sapiens
Assay: Selectivity index, ratio of inhibition of human recombinant MAO-A at 20 uM or 50 uM to IC50 for human recombinant MAO-B; call rule not given here

Row | SMILES | Ratio IC50
26 | O=C(/C=C/c1ccc(Cl)cc1)c1ccc(F)cc1O | > 704
27 | COc1ccc(C(=O)/C=C/c2ccc(Cl)cc2)cc1 | > 370
28 | CC(C)=CCOc1ccc(C(=O)/C=C/c2ccc(Cl)cc2)c(O)c1 | > 16
29 | O=C(/C=C/c1ccccc1)c1ccccc1 [CHALCONE] | > 14
30 | O=C(/C=C/c1ccc(Cl)cc1)c1ccc(O)cc1O | 971
31 | O=C(/C=C/c1ccc(OCc2ccccc2)cc1)c1ccc(F)cc1 | > 40
32 | CC(C)=CCOc1ccc(C(=O)/C=C/c2ccccc2)c(O)c1 [CORDOIN] | > 1.1
33 | COc1ccc(C(=O)/C=C/c2ccc(OCc3ccccc3)cc2)cc1 | > 44
34 | O=C(/C=C/c1ccc(Cl)cc1)c1ccc(O)cc1 | > 1610
35 | CS(=O)(=O)c1ccc(C(=O)/C=C/c2ccc(Cl)cc2)cc1 | > 43
36 | O=C(/C=C/c1ccc(Cl)cc1)c1ccccc1O | > 312
37 | CC(C)=CCOc1ccc(C(=O)/C=C/c2ccc(C)cc2)c(O)c1 | > 19

These molecules were tested against T2, Amine oxidase [flavin-containing] B.

Row | SMILES | IC50
38 | O=C(/C=C/c1ccc(Cl)cc1)c1ccc(F)cc1O | 0.071 µM
39 | COc1ccc(C(=O)/C=C/c2ccc(Cl)cc2)cc1 | 0.054 µM
40 | CC(C)=CCOc1ccc(C(=O)/C=C/c2ccc(Cl)cc2)c(O)c1 | 1.25 µM
41 | O=C(/C=C/c1ccccc1)c1ccccc1 [CHALCONE] | 1.41 µM
42 | O=C(/C=C/c1ccc(Cl)cc1)c1ccc(O)cc1O | 0.0051 µM
43 | O=C(/C=C/c1ccc(OCc2ccccc2)cc1)c1ccc(F)cc1 | 0.5 µM
44 | CC(C)=CCOc1ccc(C(=O)/C=C/c2ccccc2)c(O)c1 [CORDOIN] | 18.8 µM
45 | COc1ccc(C(=O)/C=C/c2ccc(OCc3ccccc3)cc2)cc1 | 0.45 µM
46 | O=C(/C=C/c1ccc(Cl)cc1)c1ccc(O)cc1 | 0.031 µM
47 | CS(=O)(=O)c1ccc(C(=O)/C=C/c2ccc(Cl)cc2)cc1 | 0.47 µM
48 | O=C(/C=C/c1ccc(Cl)cc1)c1ccccc1O | 0.16 µM
49 | CC(C)=CCOc1ccc(C(=O)/C=C/c2ccc(C)cc2)c(O)c1 | 1.03 µM

Each molecule was assayed against T2, Amine oxidase [flavin-containing] B (assay: Inhibition of human MAO-B at 20 uM after repeated washing).

Row | SMILES | inhibition (INH)
50 | CC(C)=CCOc1ccc(C(=O)/C=C/c2ccccc2)c(O)c1 [CORDOIN] | 58.51%
